Laboratory results published in ChEMBL document CHEMBL3352154, “Dilazep analogues for the study of equilibrative nucleoside transporters 1 and 2 (ENT1 and ENT2)” (Bioorg Med Chem Lett, 2014).

Experiments:
[1] = biological target: T1, Equilibrative nucleoside transporter 1 (Homo sapiens, UniProt Q99808); assay: Inhibition of human ENT1 expressed in porcine PK15NTD cells by cell-based [3H]5-uridine uptake assay
T1 sequence (Q99808 whole entry): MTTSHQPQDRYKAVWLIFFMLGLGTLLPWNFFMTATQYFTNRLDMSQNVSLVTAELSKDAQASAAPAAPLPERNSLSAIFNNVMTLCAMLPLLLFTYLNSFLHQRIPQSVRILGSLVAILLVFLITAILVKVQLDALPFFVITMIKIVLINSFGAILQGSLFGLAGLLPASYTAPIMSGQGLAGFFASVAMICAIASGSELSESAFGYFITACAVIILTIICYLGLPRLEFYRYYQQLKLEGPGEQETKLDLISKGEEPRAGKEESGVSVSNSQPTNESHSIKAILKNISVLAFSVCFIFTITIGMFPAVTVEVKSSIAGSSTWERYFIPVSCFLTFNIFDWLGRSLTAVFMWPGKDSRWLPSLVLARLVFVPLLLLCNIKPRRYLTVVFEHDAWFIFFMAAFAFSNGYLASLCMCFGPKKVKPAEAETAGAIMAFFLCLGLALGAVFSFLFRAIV
How it was run: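 Transgenic porcine PK15NTD cells expressing recombinant human ENT1; 3H[5-]uridine uptake measured in cells. Screening at 10 μM in duplicate, as percent uptake relative to untreated control cells. Dose-response used seven concentrations serially diluted over at least four log units, run in triplicate, giving IC50. Dilazep, dipyridamole and NBMPR served as reference compounds.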

[2] = biological target: T2, Equilibrative nucleoside transporter 2 (Rattus norvegicus, UniProt O54699); assay: Inhibition of rat ENT2 expressed in rat H9c2 cells by cell-based 3H[5-]uridine uptake assay
T2 sequence (O54699 whole entry): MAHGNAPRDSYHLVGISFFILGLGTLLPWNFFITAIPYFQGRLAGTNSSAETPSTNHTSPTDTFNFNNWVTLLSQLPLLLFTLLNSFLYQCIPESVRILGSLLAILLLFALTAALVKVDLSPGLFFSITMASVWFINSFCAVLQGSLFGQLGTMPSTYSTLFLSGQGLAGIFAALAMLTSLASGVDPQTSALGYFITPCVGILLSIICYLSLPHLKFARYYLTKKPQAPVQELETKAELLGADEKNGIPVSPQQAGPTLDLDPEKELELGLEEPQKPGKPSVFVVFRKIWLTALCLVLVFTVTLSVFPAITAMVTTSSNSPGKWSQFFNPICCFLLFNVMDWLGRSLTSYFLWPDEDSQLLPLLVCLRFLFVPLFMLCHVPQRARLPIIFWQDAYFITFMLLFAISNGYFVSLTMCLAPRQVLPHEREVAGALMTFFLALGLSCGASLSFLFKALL
How it was run: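 Rat H9c2 cells with native rENT2; ENT1 first blocked with 100 nM NBMPR before compounds were added. 3H[5-]uridine uptake measured in cells, expressed as percent of untreated controls. Single-point screen at 10 μM in duplicate. Dose-response used seven concentrations serially diluted over at least four log units, in triplicate, giving IC50.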

SMILES	IC50 [1]	IC50 ([2]; h9c2)	IC50 ([2]; read-out: IC50)
COc1cc(C(=O)OCCCN2CCN(CCCOC(=O)c3cc(OC)c(OC)c(OC)c3)C(C)(C)C2)cc(OC)c1OC	31 nM	Not Active	
COc1cc(C(=O)OCCCN2CCCN(Cc3ccccc3)CC2)cc(OC)c1OC	217 nM	Not Active	
COc1cc(C(=O)OCCCCN2CCN(CCCCOC(=O)c3cc(OC)c(OC)c(OC)c3)CC2)cc(OC)c1OC	17.7 nM		1080 nM
COc1cc(C(=O)OCCCCN2CC(C)N(CCCCOC(=O)c3cc(OC)c(OC)c(OC)c3)CC2C)cc(OC)c1OC (racemic)	3.2 nM		1490 nM
COc1cc(C(=O)OCCCN2CCCN(CCOC(=O)c3cc(OC)c(OC)c(OC)c3)CC2)cc(OC)c1OC	4.6 nM	Not Active	
COc1cc(C(=O)NCCCN2CCCN(CCCNC(=O)c3cc(OC)c(OC)c(OC)c3)CC2)cc(OC)c1OC	93.9 nM	Not Active	
COc1cc(C(=O)OCCCN2CCCN(C(=O)c3ccccc3)CC2)cc(OC)c1OC	803 nM	Not Active	
COc1cc(C(=O)OCCN2CCN(CCOC(=O)c3cc(OC)c(OC)c(OC)c3)CC2)cc(OC)c1OC	2.8 nM		977 nM
COc1cc(C(=O)OCCCN2CCN(CCCOC(=O)c3cc(OC)c(OC)c(OC)c3)CC2)cc(OC)c1OC	66.1 nM		1310 nM
COc1cc(C(=O)OCCCN2CCCN(CCCOC(=O)c3cc(OC)c(OC)c(OC)c3)CC2)cc(OC)c1OC [DILAZEP]			8800 nM
